Data on five compounds can be found in ChEMBL document CHEMBL3763022, “Potent dual inhibitors of Plasmodium falciparum M1 and M17 aminopeptidases through optimization of S1 pocket interactions” (Eur J Med Chem, 2016).

Molecules are shown by their SMILES. ≈ marks a conversion by molar mass, not a printed value.

A short description of data set [1]: Inhibition of recombinant Plasmodium falciparum M17 aminopeptidase using H-Leu-NHMec as substrate preincubated for 10 mins followed by addition of substrate by spectrofluorimetric analysis. Summed up: (§1)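 E. coli-expressed enzymes, purified by Ni-NTA and size exclusion. Preincubation 10 min at 37°C with inhibitor: M1 in 100 mM Tris pH 8.0; M17 in 50 mM Tris pH 8.0, 2 mM CoCl2. Substrate H-Leu-NHMec kept below Km. Fluorescence ex 355/em 460 nm followed to steady-state velocity. Inhibitor range 500pM–500 μM. Ki from Dixon plots (1/V vs [I]).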

Data set [2] is described as follows: Inhibition of recombinant Plasmodium falciparum M1 aminopeptidase using H-Leu-NHMec as substrate preincubated for 10 mins followed by addition of substrate by spectrofluorimetric analysis. In outline:
as §1

The subject of data set [3] is Plasmodium falciparum. The data set can be described thus: Antiparasitic activity against chloroquine/quinine/pyrimethamine/sulfadoxine/NITD609-resistant Plasmodium falciparum Dd2 clone 2 assessed as growth inhibition after 72 hrs by DAPI staining-based confocal image analysis. Format: functional, organism-based. Particulars: Dd2, 72 h. Summed up:
(§2)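 Sorbitol-synchronised ring-stage parasites in human O+ erythrocytes at 2% parasitaemia, 0.3% haematocrit, incubated 72 h at 37 °C (5% CO2) with three-step log serial dilutions from 20 μM top, 0.4% DMSO final. Staining with DAPI/saponin/Triton X/EDTA in PBS, confocal imaging, parasite count.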

The subject of data set [4] is Plasmodium falciparum. The data set can be described thus: Antiparasitic activity against Plasmodium falciparum 3D7 assessed as growth inhibition after 72 hrs by DAPI staining-based confocal image analysis. The class given is functional, organism-based. Particulars: 3D7, 72 h. Summed up:
as §2

Data set [5] concerns Plasmodium falciparum. The data set can be described thus: Antiparasitic activity against Plasmodium falciparum Dd2 assessed as growth inhibition after 72 hrs by DAPI staining-based confocal image analysis. The class given is functional, organism-based. Particulars: Dd2, 72 h. In outline:
as §2

The test system of a further data set is HEK293. Kind of data set: Cytotoxicity against HEK293 cells assessed as cell viability after 72 hrs by resazurin assay. The class given is cell-based. Particulars: human, hek293, 72 h. Summed up:
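HEK293 cells in DMEM with 10% FCS, seeded at 2000 cells/well and left to adhere overnight. Compound dose response with top final 40 μM, 0.4% DMSO. Exposure 72 h at 37 °C, 5% CO2. Medium then replaced by 44 μM resazurin in serum-free DMEM for 4-6 h. Fluorescence read at ex/em 530/595 nm.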

Data set [6] in a line: Intrinsic clearance in mouse liver microsomes assessed per mg of protein at 1 uM by LC/MS analysis. Format: ADME. Particulars: read-out: CLH. In outline:
(§3)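 Human or mouse liver microsomes, 0.4 mg/mL protein in 0.1 M phosphate pH 7.4, with 1 µM compound at 37°C. Reactions started with an NADPH-regenerating system (NADP, glucose-6-phosphate, G6P dehydrogenase) plus MgCl2. Quenched with ice-cold acetonitrile at time points from 0 to 60 min. Parent compound remaining in supernatant measured by LC-MS.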

Data set [7] is described as follows: Apparent half life in mouse plasma incubated for 6 hrs by UPLC/MC analysis. The class given is ADME, cell-free. Particulars: read-out: t1/2(app). Summed up:
(§4)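 Pooled plasma (human n=3 donors; mouse from multiple animals), thawed and spiked to nominal 500 ng/mL test compound, final 0.2% DMSO and 0.4% acetonitrile (v/v). Incubated at 37°C, 4 h human or 6 h mouse. Duplicate samples taken at time points and snap-frozen. Quantified by UPLC/MS against matched-plasma standards. Half-life obtained by exponential decay fit of % remaining.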

A short description of data set [8]: Apparent half life in human plasma incubated for 4 hrs by UPLC/MC analysis. Format: ADME, cell-free. Particulars: read-out: t1/2(app). In outline: as §4
Data set [9] can be described thus: Half life in mouse liver microsomes at 1 uM by LC/MS analysis. The class given is ADME. In outline: as §3
Data set [10] is described as follows: Partition coefficient, log D of the compound at pH 7.4 by HPLC method. Format: physicochemical. Particulars: octanol/water. In outline: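 LogD estimated by gradient HPLC (Lombardo-derived method). C18-type Hydro-RP column with 50 mM ammonium acetate pH 7.4 and an acetonitrile gradient of 0–100% over 13.5 min. UV detection at 220/254 nm. Retention compared with nine standards of shake-flask-determined partition coefficients.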

Data set [11] is described as follows: Intrinsic clearance in human liver microsomes assessed per mg of protein at 1 uM by LC/MS analysis. The class given is ADME. Particulars: read-out: CLH. In outline:
as §3

A short description of data set [12]: Half life in human liver microsomes at 1 uM by LC/MS analysis. Format: ADME. In outline:
as §3

A short description of data set [13]: Kinetic solubility of compound in phosphate buffer at pH 6.5 by nephelometry. Particulars: read-out: Kinetic_solubility. The class given is physicochemical. Summed up:
(§5)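 DMSO stock serially diluted and spiked into pH 6.5 phosphate buffer or 0.01 M HCl (about pH 2.0), final 1% DMSO. Solubility range determined by nephelometry.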

A short description of data set [14]: Kinetic solubility of compound in HCl at pH 2 by nephelometry. The class given is physicochemical. Particulars: read-out: Kinetic_solubility. In outline:
as §5

In the case of `CC(C)(C)C(=O)NC(C(=O)NO)c1ccc(-c2ccccc2)cc1` (centres undefined), the Ki in data set [1] stood at 7 nM; in data set [2], 1600 nM. Further, the concentration for half-maximal inhibition (IC50) with Plasmodium falciparum [3] was found to be 219 nM; with Plasmodium falciparum [4] it was 96 nM; in the data set on Plasmodium falciparum [5], 190 nM. Also, the Activity entry in the data set with HEK293 is “Non-toxic”.
`CC(C)(C)C(=O)NC(C(=O)NO)c1ccc(-c2ccc(F)cc2F)cc1` (centres undefined): the inhibition constant (Ki) is 5.2 nM in data set [1] and 2500 nM in [2]. For the same compound, the IC50 in the data set with Plasmodium falciparum [3] stood at 216 nM; in the data set on Plasmodium falciparum [4] it was 109 nM; in the data set with Plasmodium falciparum [5] it was 164 nM. Besides, in the data set with HEK293, the Activity entry is reported as “Non-toxic”.
As for `CC(C)(C)C(=O)NC(C(=O)NO)c1ccc(Br)cc1` (centres undefined), the results for the inhibition constant Ki in [1] and in [2] were 41 nM and 65 nM, respectively. Besides, the half-inhibitory concentration (IC50) in the data set with Plasmodium falciparum [3] was found to be 163 nM; in the data set with Plasmodium falciparum [4], 169 nM; in the data set with Plasmodium falciparum [5] it was 194 nM. Moreover, in the data set with HEK293, the Activity result is given as “Non-toxic”.
Turning to `CC(C)(C)C(=O)NC(C(=O)NO)c1ccc(-c2cc(F)c(F)c(F)c2)cc1` (centres undefined), the microsomal CLint at 1 µM in data set [6] stood at 25 µL/min/mg; in [11] it was 8 µL/min/mg. In addition, the values for the half-life in data set [7] and in data set [8] were over 25 h and over 17 h, respectively. The inhibition constant Ki in data set [1] was found to be 60 nM; in [2], 78 nM. For the same compound, the half-life at 1 µM in data set [9] amounted to 1.15 h; in data set [12] it was 3.68 h. This compound yielded a pH-dependent lipophilicity (logD) in [10] of 3. Further, the IC50 came out at 107 nM in the data set on Plasmodium falciparum [3], 126 nM in the data set with Plasmodium falciparum [4] and 189 nM in the data set with Plasmodium falciparum [5]. The solubility kinetic in [13] and in data set [14] was 12.5 µg/mL (≈ 32.9 µM) each time. Besides, in the data set on HEK293, the Activity result is on record as “Non-toxic”.
Consider `CC(C)(C)C(=O)NC(C(=O)NO)c1ccc(-c2ccsc2)cc1` (centres undefined), for which the results for the Ki in [1] and in data set [2] were 9.1 nM and 640 nM, respectively. In addition, the half-maximal inhibitory concentration (IC50) is 100 nM with Plasmodium falciparum [3], 103 nM in the data set on Plasmodium falciparum [4] and 110 nM with Plasmodium falciparum [5]. The Activity result with HEK293 is recorded as “Non-toxic”.
